Source: ChEMBL document CHEMBL4043283, “Discovery and Preclinical Development of IIIM-290, an Orally Active Potent Cyclin-Dependent Kinase Inhibitor” (J Med Chem, 2018)

Columns and labels:
MDA-MB-468 = assay: Growth inhibition of human MDA-MB-468 cells after 48 hrs by MTT assay; type: functional; settings: MDA-MB-468, 48 h
How it was run: (§1)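 Cancer cell lines sourced from the National Cancer Institute (USA). Cells kept in appropriate growth medium at 37 °C, 95% humidity, 5% CO2. Antiproliferation read by tetrazolium (MTT) assay. GI50 values were determined only for compounds selected after an initial single-concentration screen.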

CYP3A4 [1] = biological target: T1, CYP3A4 (Homo sapiens, UniProt P08684); assay: Inhibition of human CYP3A4 at 2 uM using fluorogenic substrate after 5 mins by fluorometric method relative to control; type: ADME; settings: probe fluorogenic substrate
T1 sequence (P08684 whole entry): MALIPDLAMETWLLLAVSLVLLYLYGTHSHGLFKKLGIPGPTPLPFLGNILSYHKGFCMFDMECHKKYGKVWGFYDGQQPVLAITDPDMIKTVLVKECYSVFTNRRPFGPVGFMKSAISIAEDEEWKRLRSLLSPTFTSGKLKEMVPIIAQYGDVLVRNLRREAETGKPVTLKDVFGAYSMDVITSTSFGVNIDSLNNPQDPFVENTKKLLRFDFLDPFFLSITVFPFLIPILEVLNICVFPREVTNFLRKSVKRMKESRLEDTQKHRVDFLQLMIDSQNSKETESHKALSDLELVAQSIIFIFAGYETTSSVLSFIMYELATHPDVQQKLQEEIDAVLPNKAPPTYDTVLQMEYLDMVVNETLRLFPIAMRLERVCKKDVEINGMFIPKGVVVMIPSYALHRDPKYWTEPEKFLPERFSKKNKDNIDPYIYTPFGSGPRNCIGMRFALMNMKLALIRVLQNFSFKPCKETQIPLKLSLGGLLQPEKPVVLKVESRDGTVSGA

MIA PaCa-2 = assay: Induction of apoptosis in human MIAPaCa2 cells assessed as caspase-7 cleavage by Western blot method; type: functional, cell-based
How it was run: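 Lysate protein quantified against a BSA standard; 70 μg resolved by SDS-PAGE, transferred to PVDF overnight at 4 °C, 30 V; blocked 1 h in 5% nonfat milk/TBST; primary antibodies 2–4 h, HRP anti-mouse secondary 1 h; ECL detection on X-ray film.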

LOX IMVI = assay: Growth inhibition of human LOXIMVI cells after 48 hrs by MTT assay; type: functional; how it was run: as §1
Salmonella typhimurium [2] = assay: Mutagenicity in Salmonella typhimurium TA100 at 50 ug/plate in absence of liver S9 fraction by Ames test; type: toxicity; settings: salmonella enterica subsp. enterica serovar typhimurium
[3] = Intrinsic clearance in mouse liver microsomes assessed per mg of protein at 100 uM after 30 mins by LC-MS/MS analysis; type: ADME, microsome; settings: read-out: CLH
Salmonella typhimurium [4] = assay: Mutagenicity in Salmonella typhimurium TA98 at 50 ug/plate in presence of liver S9 fraction by Ames test; type: toxicity; settings: salmonella enterica subsp. enterica serovar typhimurium
[5] = Intrinsic clearance in dog liver microsomes assessed per mg of protein at 100 uM after 30 mins by LC-MS/MS analysis; type: ADME, Canis lupus familiaris, microsome; settings: read-out: CLH
How it was run: (§2)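 Intrinsic clearance obtained from substrate disappearance over time, reported per mg protein (microsomes, S9) or per 10^6 cells (hepatocytes).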

CDK9/cyclin T1 = CDK9/cyclin T1 (Homo sapiens, UniProt P50750); assay: Inhibition of CDK9/cyclin T1 (unknown origin) using YSPTSPSYSPTSPSYSPTSPKKK as substrate after 30 mins in presence of [33P]-gamma-ATP by filter binding assay; type: protein-complex assay
CDK9/cyclin T1, sequence (O60563 whole entry): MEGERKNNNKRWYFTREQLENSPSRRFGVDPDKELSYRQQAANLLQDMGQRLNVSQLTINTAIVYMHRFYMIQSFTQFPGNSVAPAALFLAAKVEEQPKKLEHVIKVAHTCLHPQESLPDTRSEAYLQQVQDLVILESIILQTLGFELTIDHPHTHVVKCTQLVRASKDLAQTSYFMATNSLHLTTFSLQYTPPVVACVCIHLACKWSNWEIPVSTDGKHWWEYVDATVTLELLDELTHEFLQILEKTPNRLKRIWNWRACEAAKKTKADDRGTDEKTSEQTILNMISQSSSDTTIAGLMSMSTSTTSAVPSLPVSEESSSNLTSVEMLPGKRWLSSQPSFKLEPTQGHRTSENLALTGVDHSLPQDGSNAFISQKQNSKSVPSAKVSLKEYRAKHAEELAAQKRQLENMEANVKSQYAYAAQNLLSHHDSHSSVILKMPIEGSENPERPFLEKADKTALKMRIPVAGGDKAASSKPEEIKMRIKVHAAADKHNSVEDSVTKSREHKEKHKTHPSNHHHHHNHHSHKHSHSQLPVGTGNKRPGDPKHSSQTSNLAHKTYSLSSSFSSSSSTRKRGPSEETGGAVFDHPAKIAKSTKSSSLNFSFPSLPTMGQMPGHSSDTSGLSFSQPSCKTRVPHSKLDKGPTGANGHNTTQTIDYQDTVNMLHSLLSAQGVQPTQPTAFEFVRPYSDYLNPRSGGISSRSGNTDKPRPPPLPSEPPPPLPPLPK
CDK9/cyclin T1, sequence (P50750 whole entry): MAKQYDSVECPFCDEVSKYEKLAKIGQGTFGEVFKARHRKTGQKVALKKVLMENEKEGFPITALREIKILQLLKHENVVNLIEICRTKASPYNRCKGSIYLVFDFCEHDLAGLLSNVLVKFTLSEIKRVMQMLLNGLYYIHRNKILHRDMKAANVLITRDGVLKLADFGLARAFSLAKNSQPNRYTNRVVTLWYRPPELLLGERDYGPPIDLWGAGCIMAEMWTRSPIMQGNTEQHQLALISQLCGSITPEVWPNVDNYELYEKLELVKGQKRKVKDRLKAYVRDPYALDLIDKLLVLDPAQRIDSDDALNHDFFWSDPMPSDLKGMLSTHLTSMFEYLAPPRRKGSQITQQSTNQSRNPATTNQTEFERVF

[6] = Growth inhibition of mouse adenocarcinoma cells after 48 hrs by MTT assay; type: functional; settings: Adenocarcinoma cell
Cytochrome P450 2C19 = Cytochrome P450 2C19 (Homo sapiens, UniProt P33261); assay: Inhibition of human CYP2C19 using fluorogenic substrate preincubated with co-factor for 10 mins followed by enzyme-substrate addition by fluorometric method; type: ADME
Cytochrome P450 2C19, sequence (P33261 whole entry): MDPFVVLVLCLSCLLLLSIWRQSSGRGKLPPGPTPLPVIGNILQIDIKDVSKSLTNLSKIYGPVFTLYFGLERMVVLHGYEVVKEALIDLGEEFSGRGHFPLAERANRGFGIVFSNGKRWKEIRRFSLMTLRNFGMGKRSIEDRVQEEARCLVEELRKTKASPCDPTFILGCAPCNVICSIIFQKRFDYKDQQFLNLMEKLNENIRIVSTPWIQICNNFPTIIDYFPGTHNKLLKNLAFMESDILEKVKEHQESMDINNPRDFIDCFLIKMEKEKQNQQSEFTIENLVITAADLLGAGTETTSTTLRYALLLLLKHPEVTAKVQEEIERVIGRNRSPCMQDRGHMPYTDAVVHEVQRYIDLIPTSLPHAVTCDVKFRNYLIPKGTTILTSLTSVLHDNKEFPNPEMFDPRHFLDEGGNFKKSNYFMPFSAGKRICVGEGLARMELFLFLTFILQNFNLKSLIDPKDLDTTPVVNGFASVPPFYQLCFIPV
How it was run: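 Cofactor plus test item or vehicle, in triplicate, preincubated 10 min at 37 °C; prewarmed enzyme–substrate mix added and incubated at 37 °C with shaking. Quench: acetonitrile (CYP2C19, CYP3A4) or 0.25 M Tris in 60% methanol (CYP2C9, CYP2D6). Metabolite fluorescence read; % inhibition computed against enzyme controls and enzyme-free blanks.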

NCI-H226 = assay: Growth inhibition of human NCI-H226 cells after 48 hrs by MTT assay; type: functional; settings: NCI-H226, 48 h; how it was run: as §1
Liver [7] = assay: Intrinsic clearance in rat liver S9 fraction assessed per mg of protein preincubated for 5 mins followed by NADPH addition measured after 30 mins by LC-MS/MS analysis; type: ADME, tissue-based; settings: s9, 0.5 h
[8] = Ratio of Cmax in Sprague-Dawley rat at 30 mg/kg, po to GI50 for human MIAPaCa2 cells
Lung = assay: Drug uptake in Sprague-Dawley rat lung at 30 mg/kg, po after 8 hrs; type: ADME, organism-based; settings: in vivo
[9] = Acute toxicity in po dosed Wistar rat assessed as mortality; type: organism-based; settings: in vivo
[10] = Pancreas to plasma partition coefficient, Kp of the compound in Sprague-Dawley rat at 30 mg/kg, po measured at 8 hrs; type: ADME, organism-based; settings: pancreas and plasma
[11] = Tmax in Sprague-Dawley rat at 10 mg/kg, po by LC-MS/MS analysis; type: ADME, organism-based; settings: in vivo
[12] = Cmax in Sprague-Dawley rat at 30 mg/kg, po by LC-MS/MS analysis; type: ADME, organism-based; design: dose 30 mg/kg, route oral; settings: in vivo
[13] = Tmax in BALB/c mouse at 10 mg/kg, po by LC-MS/MS analysis; type: ADME, organism-based; settings: in vivo
[14] = Ratio of Cmax in BALB/c mouse at 30 mg/kg, po to GI50 for human MIAPaCa2 cells
PC-3 = assay: Growth inhibition of human PC3 cells at 10 uM after 48 hrs by MTT assay relative to control; type: functional; settings: PC-3, 48 h, read-out: GI
How it was run: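 Single-concentration primary screen at 10 μM by MTT assay. Cells were NCI-sourced cancer lines grown in appropriate medium at 37 °C, 95% humidity, 5% CO2. Growth inhibition is expressed relative to control.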

Mus musculus = assay: Toxicity in CD1 nude mouse xenografted with human HCT116 cells assessed as mortality at 50 mg/kg, po qd administered on day 10 to 25 post tumor inoculation; type: organism-based; settings: in vivo
Liver [15] = assay: Drug uptake in BALB/c mouse liver at 30 mg/kg, po after 8 hrs; type: ADME, organism-based; settings: in vivo
[16] = Intrinsic clearance in human hepatocytes assessed per million cells at 3 uM after 180 mins by LC-MS/MS analysis; type: ADME, cell-based, Hepatocyte; settings: read-out: CLH; how it was run: as §2
Salmonella typhimurium [17] = assay: Mutagenicity in Salmonella typhimurium TA100 at 50 ug/plate in presence of liver S9 fraction by Ames test; type: toxicity; settings: salmonella enterica subsp. enterica serovar typhimurium
[18] = Intrinsic clearance in monkey hepatocytes assessed per million cells at 3 uM after 180 mins by LC-MS/MS analysis; type: ADME, cell-based, Macaca mulatta, Hepatocyte; settings: rhesus monkey, read-out: CLH
[19] = Growth inhibition of human SW630 cells after 48 hrs by MTT assay; type: functional; settings: SW630, 48 h; how it was run: as §1
[20] = biological target: Dual specificity mitogen-activated protein kinase kinase 5 (Homo sapiens) (UniProt Q13163); assay: Inhibition of partial length wild type human MEK5 expressed in mammalian expression system at 0.5 uM by KINOMEscan method relative to control
Dual specificity mitogen-activated protein kinase kinase 5 (Homo sapiens), sequence (Q13163 whole entry): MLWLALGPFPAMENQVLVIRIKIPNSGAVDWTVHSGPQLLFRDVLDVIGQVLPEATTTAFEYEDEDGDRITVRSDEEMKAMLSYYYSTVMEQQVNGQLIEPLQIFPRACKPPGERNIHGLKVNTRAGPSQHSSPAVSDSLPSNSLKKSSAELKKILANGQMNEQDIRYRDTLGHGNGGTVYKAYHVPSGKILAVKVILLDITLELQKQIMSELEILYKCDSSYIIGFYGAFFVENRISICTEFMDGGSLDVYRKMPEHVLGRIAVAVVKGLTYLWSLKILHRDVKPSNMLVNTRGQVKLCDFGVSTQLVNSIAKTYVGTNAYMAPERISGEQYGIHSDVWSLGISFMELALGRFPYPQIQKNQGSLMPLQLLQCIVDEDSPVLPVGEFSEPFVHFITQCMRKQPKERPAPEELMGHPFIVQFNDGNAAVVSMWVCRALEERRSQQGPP
How it was run: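 Competition binding screen (KINOMEscan) at 0.5 μM; primary binding read out as % of control, lower values indicating stronger interaction.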

[21] = Growth inhibition of HGF after 48 hrs by MTT assay; type: cell-based; settings: human, HGF cells
[22] = Half life in monkey liver S9 fraction preincubated for 5 mins followed by NADPH addition measured after 30 mins by LC-MS/MS analysis; type: ADME, tissue-based, Macaca mulatta; settings: rhesus monkey
[23] = Pancreas to plasma partition coefficient, Kp of the compound in BALB/c mouse at 30 mg/kg, po measured at 8 hrs; type: ADME, organism-based; settings: pancreas and plasma
[24] = AUC (0 to t) in BALB/c mouse at 1 mg/kg, iv by LC-MS/MS analysis; type: ADME, organism-based; settings: in vivo
CDK1/Cyclin E = CDK1/Cyclin E (Homo sapiens, UniProt P06493); assay: Inhibition of CDK1/cyclin E (unknown origin) after 30 mins in presence of [33P]-gamma-ATP by filter binding assay; type: protein-complex assay
CDK1/Cyclin E, sequence (P06493 whole entry): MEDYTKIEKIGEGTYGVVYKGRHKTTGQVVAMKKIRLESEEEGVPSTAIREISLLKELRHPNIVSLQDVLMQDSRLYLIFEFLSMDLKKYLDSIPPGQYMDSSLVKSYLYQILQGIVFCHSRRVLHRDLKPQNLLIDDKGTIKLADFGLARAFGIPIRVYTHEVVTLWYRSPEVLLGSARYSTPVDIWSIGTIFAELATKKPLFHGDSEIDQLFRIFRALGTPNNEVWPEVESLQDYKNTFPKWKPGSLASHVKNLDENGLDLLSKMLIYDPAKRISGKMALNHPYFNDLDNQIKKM
CDK1/Cyclin E, sequence (P24864 whole entry, further chain): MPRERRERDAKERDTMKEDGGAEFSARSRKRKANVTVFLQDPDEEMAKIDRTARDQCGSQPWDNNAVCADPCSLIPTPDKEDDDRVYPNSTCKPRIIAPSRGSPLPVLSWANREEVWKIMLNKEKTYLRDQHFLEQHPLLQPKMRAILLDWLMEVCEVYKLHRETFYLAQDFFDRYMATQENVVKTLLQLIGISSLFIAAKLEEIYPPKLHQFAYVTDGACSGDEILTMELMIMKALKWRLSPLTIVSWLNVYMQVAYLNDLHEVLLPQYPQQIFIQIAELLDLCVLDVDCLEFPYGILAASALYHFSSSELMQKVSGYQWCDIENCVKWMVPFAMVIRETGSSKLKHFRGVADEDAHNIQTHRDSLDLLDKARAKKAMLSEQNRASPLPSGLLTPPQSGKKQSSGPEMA

CYP3A4 [25] = biological target: T1, CYP3A4; assay: Inhibition of human CYP3A4 at 2 uM using fluorogenic substrate after 30 mins by fluorometric method relative to control; type: ADME; settings: probe fluorogenic substrate
[26] = Half life in Sprague-Dawley rat at 3 mg/kg, po by LC-MS/MS analysis; type: ADME, organism-based; settings: in vivo
DU-145 = assay: Growth inhibition of human DU145 cells after 48 hrs by MTT assay; type: functional; settings: DU-145, 48 h; how it was run: as §1

In the case of `CN1CC[C@H](c2c(O)cc(O)c3c(=O)cc(/C=C/c4c(Cl)cccc4Cl)oc23)[C@H](O)C1`, the GI50 (MDA-MB-468) is reported as 4 µM, the inhibition at 5 min, 2 µM (CYP3A4 [1]) is reported as 30% and the Activity (MIA PaCa-2) is reported as “Dose-dependent effect”. The GI50 (LOX IMVI) was 4 µM, the Activity (Salmonella typhimurium [2]) was “Non-Toxic” and the microsomal CLint at 100 µM [3] was less than 8.8 µL/min/mg. For the same molecule, the Activity (Salmonella typhimurium [4]) was “Non-Toxic”, the microsomal CLint at 100 µM [5] was greater than 29 µL/min/mg and the IC50 (CDK9/cyclin T1) was 0.0019 µM. It also gave a GI50 [6] of 1.2 µM, an IC50 (Cytochrome P450 2C19) greater than 20 µM and a GI50 (NCI-H226) of 4 µM. The CLint (Liver [7]) was 45 µL/min/mg, the Ratio [8] was 4 and the Drug uptake (Lung) was “Active”. For the same molecule, the LD50 [9] was 1000 mg/kg, the Kp at 8 h [10] was 10.5 and the Tmax [11] was 1.75 h. The Cmax [12] was 3.62 µM, the Tmax [13] was 0.25 to 1.71 h and the Ratio [14] was 4. The inhibition of growth at 10 µM (PC-3) was 84%, the Activity (Mus musculus) was “Non-Toxic” and the Drug uptake (Liver [15]) was “Active”. The hepatocyte CLint at 3 µM [16] was 4.8 µL/min/1e6 cells, the Activity (Salmonella typhimurium [17]) was “Non-Toxic” and the hepatocyte CLint at 3 µM [18] was 10.6 µL/min/1e6 cells. The GI50 [19] was 0.3 µM, the inhibition [20] was greater than 98% and the GI50 at 48 h [21] was 18 µM. For the same molecule, the half-life [22] was 0.933 h, the Kp at 8 h [23] was 6.79 and the AUC(0-t) [24] was 525 nM·h. For the same molecule, the IC50 (CDK1/Cyclin E) was 0.0759 µM, the inhibition at 0.5 h, 2 µM (CYP3A4 [25]) was 40% and the half-life [26] was 4.67 h. It also gave a GI50 (DU-145) of 5 µM.
